According to ChEMBL document CHEMBL1806371, “Selenocyanates and diselenides: a new class of potent antileishmanial agents” (Eur J Med Chem, 2011):
Calls of active or inactive are those of the source. The calls are words filed in the database; no cut-off is given here.

Columns and labels:
Jurkat = assay: Cytotoxicity against human Jurkat cells assessed as live cells in neubauer chamber after 24 hrs by trypan blue assay; assay type: cell-based
[1] = Selectivity ratio, ratio of IC50 for human THP1 cells to IC50 for Leishmania infantum MCAN/ES/89/IPZ229/1/89 amastigotes; assay type: ADME, cell-based; details: THP-1 cells, read-out: Ratio IC50
How it was run: (§1)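 Selectivity index is IC50 against Jurkat or THP-1 cells divided by IC50 against L. infantum amastigotes. Host cells were treated in log phase at 4×10^5 cells/mL for 24 h at 37 °C, 5% CO2, at 0.08, 0.4, 2.0, 10.0 and 50.0 μM. Viability was measured by flow cytometry with propidium iodide exclusion.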

[2] = Selectivity ratio, ratio of IC50 for human Jurkat cells to IC50 for Leishmania infantum MCAN/ES/89/IPZ229/1/89 amastigotes; assay type: ADME, cell-based; details: read-out: Ratio IC50; how it was run: as §1
Leishmania infantum [3] = assay: Antileishmanial activity against Leishmania infantum MCAN/ES/89/IPZ229/1/89 amastigotes after 24 hrs by microscopy; assay type: functional, organism-based; details: MCAN/ES/89/IPZ229/1/89, 24 h
How it was run: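 Axenic L. infantum amastigotes (M199, 10% FCS, pH 5.4, 37 °C) treated in log phase at 1×10^6 parasites/mL for 24 h. Living cells counted by flow cytometry with propidium iodide exclusion, with microscopic observation by phase contrast or fluorescence. At least three independent experiments.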

Leishmania infantum [4] = assay: Antileishmanial activity against Leishmania infantum MCAN/ES/89/IPZ229/1/89 promastigotes after 24 hrs […]; assay type: functional, organism-based; details: MCAN/ES/89/IPZ229/1/89, 24 h
How it was run: (§2)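 Log-phase L. infantum promastigotes (RPMI-1640, 10% FCS, 25 mM HEPES, pH 7.2, 26 °C) treated at 2×10^6 parasites/mL for 24 h. Screening used 25, 12.5 and 6.25 μM to give percent growth inhibition. Living cells measured by flow cytometry with propidium iodide exclusion. At least three independent experiments.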

THP-1 = assay: Cytotoxicity against human THP1 cells assessed as live cells in neubauer chamber after 24 hrs by trypan blue assay; assay type: cell-based; details: THP-1, 24 h
Leishmania infantum [5] = assay: Antileishmanial activity against Leishmania infantum MCAN/ES/89/IPZ229/1/89 promastigotes assessed as growth inhibition at 25 uM after 24 hrs; assay type: functional; how it was run: as §2
Leishmania infantum [6] = assay: Antileishmanial activity against Leishmania infantum MCAN/ES/89/IPZ229/1/89 promastigotes assessed as growth inhibition at 12.5 uM after 24 hrs; assay type: functional; how it was run: as §2
Leishmania infantum [7] = assay: Antileishmanial activity against Leishmania infantum MCAN/ES/89/IPZ229/1/89 promastigotes assessed as growth inhibition at 6.25 uM after 24 hrs; assay type: functional; how it was run: as §2
Leishmania infantum [8] = assay: Ratio of edelfosine IC50 to compound IC50 for Leishmania infantum MCAN/ES/89/IPZ229/1/89 amastigotes; assay type: functional
Leishmania infantum [9] = assay: Ratio of miltefosine IC50 to compound IC50 for Leishmania infantum MCAN/ES/89/IPZ229/1/89 amastigotes; assay type: functional
[10] = Permeability across human Caco2 cells; assay type: ADME, cell-based; details: Caco-2, read-out: permeability
[11] = Human intestinal absorption in human; assay type: ADME, organism-based; details: read-out: HIA
How it was run: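 Values are computed, not measured. Human intestinal absorption (%) and Caco-2 permeability (nm/s) were predicted in silico with the PreADMET program.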

Leishmania infantum [12] = assay: Antileishmanial activity against Leishmania infantum MCAN/ES/89/IPZ229/1/89 amastigotes expressing GFP infected in human THP1 cells assessed as parasite infected cells after 48 hrs by flow cytometry (reference value: 35%); assay type: functional, THP-1

Structure (SMILES)	IC50 (Jurkat) [µM]	selectivity ratio [1]	selectivity ratio [2]	IC50 (Leishmania infantum [3]) [µM]	IC50 (Leishmania infantum [4]) [µM]	IC50 (THP-1) [µM]	GI (Leishmania infantum [5]) [%]	GI (Leishmania infantum [6]) [%]	GI (Leishmania infantum [7]) [%]	Ratio IC50 (Leishmania infantum [8])	Ratio IC50 (Leishmania infantum [9])	growth inhibition (GI) (Leishmania infantum [5])	Papp [10] [×10⁻⁶ cm/s]	Fa [11] [%]	Activity (Leishmania infantum [12]) [%]
N#C[Se]Cc1cccc([N+](=O)[O-])c1	12.2	16	21	0.57	4.18	9.32	97	80.5	47.2	–	–	–	–	–	–
N#C[Se]CCc1ccc([N+](=O)[O-])cc1	2.4	5	1	3.8	11.9	17.2	88.9	81.8	46.6	–	–	–	–	–	–
N#Cc1ccccc1C[Se][Se]Cc1ccccc1C#N	–	–	–	–	–	–	31.5	16.5	7.3	–	–	–	–	–	–
N#C[Se]Cc1ccc(C(F)(F)F)cc1	7.31	9	3	2.14	11.3	19.8	98.8	97.2	79.4	–	–	–	–	–	–
N#C[Se]Cc1ccccc1C#N	17.1	5	5	3.16	7.75	17.1	90.2	62.4	31.4	–	–	–	–	–	–
N#C[Se]Cc1ccc(Br)cc1	12.7	4	2	7.95	11.6	28.9	97.1	80.8	49.2	–	–	–	–	–	–
Cc1ccc(C[Se]C#N)cc1	14.4	7	4	3.33	11.8	24	98.6	82.8	52.8	–	–	–	–	–	–
O=[N+]([O-])c1ccccc1C[Se][Se]Cc1ccccc1[N+](=O)[O-]	2.62	8	9	0.29	12.5	2.42	77.2	58.9	50	2.8	9.8	–	–	–	–
N#C[Se]Cc1ccccc1 [BENZYLSELENOCYANATE]	10.7	10	4	2.58	7.95	25	99.4	64.1	46.5	–	–	–	–	–	–
CC(=O)Nc1ccc([Se][Se]c2ccc(NC(C)=O)c(C(=O)O)c2)cc1C(=O)O	–	–	–	–	–	–	–	–	–	–	–	inactive	–	–	–
O=[N+]([O-])c1ccc(C[Se][Se]Cc2ccc([N+](=O)[O-])cc2)cc1	26.8	77	71	0.38	–	18.8	98.7	96.3	81.8	2.2	7.5	–	2.01	98.3	17
N#Cc1ccc(C[Se][Se]Cc2ccc(C#N)cc2)cc1	–	–	–	–	–	–	32.8	21.9	10.9	–	–	–	–	–	–
CN(C)c1ccc([Se][Se]c2ccc(N(C)C)cc2)cc1	> 50	29	> 65	–	–	> 25	77.6	67.7	51.5	–	–	–	5.61	100	23
N#C[Se]Cc1ccc2ccccc2c1	14	5	4	3.72	11.2	16.8	91.5	81.1	37.1	–	–	–	–	–	–
CSc1ccc(C[Se]C#N)cc1	5.07	6	2	3.02	11.6	17	97.2	92.9	77.3	–	–	–	–	–	–
Nc1ccc([Se][Se]c2ccc(N)c(C(=O)O)c2)cc1C(=O)O	–	–	–	–	–	–	–	–	–	–	–	inactive	–	–	–
N#C[Se]Cc1ccc([N+](=O)[O-])cc1	6.86	25	10	0.68	4.3	16.8	98	95	82.3	–	–	–	–	–	–
